Reference: ChEMBL document CHEMBL1122302, “2-Benzazepines. 2. Thiazolo[5,4-d][2]benzazepines” (J Med Chem, 1983)

Assays:
[1] = Prevention of metrazole induced convulsions in the antimetrazole test.; type: functional; conditions: Mus musculus
Method in brief: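 Test compound given as a suspension in 5% acacia to three male CF-1 animals per dose level; metrazole 70 mg/kg iv 1 h later.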

[2] = molecular target: GABA-A receptor; anion channel; test: In vitro displacement of [3H]diazepam from GABA-A benzodiazepine receptor; type: protein-complex assay

Structure (SMILES) | ED50 [1] [mg/kg] | IC50 [2] [nM]
Nc1nc2c(s1)CN=C(c1ccccc1)c1cc(Cl)ccc1-2 | 7.4 | 10.5
Cc1nc2c(s1)CN=C(c1ccccc1F)c1cc(Cl)ccc1-2 | 30 | 7.8
Cc1nc2c(s1)CN=C(c1ccccc1Cl)c1cc(Cl)ccc1-2 | 50 | 4.1
CN1C(=O)CN=C(c2ccccc2)c2cc(Cl)ccc21 [DIAZEPAM] | 1 | 
Cc1nc2c(s1)CN=C(c1ccccc1)c1cc(Cl)ccc1-2 | 63 | 32
Nc1nc2c(s1)CN=C(c1ccccc1Cl)c1cc(Cl)ccc1-2 | 9.3 | 1.6
Nc1nc2c(s1)CN=C(c1ccccc1F)c1cc(Cl)ccc1-2 | 7.7 | 2.8
